# Assay results published in ChEMBL document CHEMBL4715812, “Zampanolide Binding to Tubulin Indicates Cross-Talk of Taxane Site with Colchicine and Nucleotide Sites” (J Nat Prod, 2018).
# Activity calls are given as the source filed them. No cut-off for these calls is given here.
# Key:
# Bos taurus [1] = species on record: Bos taurus; assay: (§1) Covalent modification of compound-ligated activated form of calf brain dimeric tubulin assessed as effect on nucleotide binding affinity at E-site by measuring ratio of GDP nucleotide concentration to tubulin concentration incubated for 1.5 hrs in presence or absence of 10 uM GTP followed by passage through sephadex G25 column by HPLC analysis (reference value: 0.06 +/- 0.03)
# Outline: (§2)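 40 μM calf-brain tubulin in PEDTA buffer (10 mM NaPi, 1 mM EDTA, pH 7.0) incubated 1.5 h at 25 °C with 10% excess ligand or DMSO. Unbound nucleotide removed on Sephadex G-25 in PEDTA plus 10 μM GTP and […] at 4 °C. Aliquot diluted 20-fold in 10 mM NaPi, 1% SDS, pH 7.0; tubulin and nucleotide quantified, nucleotides by HPLC after extraction.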
# Bos taurus [2] = species on record: Bos taurus; assay: as §1, with “GTP” for “GDP nucleotide”, “1.94” for “0.06”; outline: as §2
# Homo sapiens [3] = species on record: Homo sapiens; assay: (§3) Covalent modification of GAB-buffer assembled microtubule (unknown origin) assessed as effect on nucleotide binding affinity at E-site by measuring ratio of GDP concentration to microtubule concentration incubated for 30 mins in presence or absence of 1 mM GTP and measured after 20 mins by HPLC analysis (reference value: 1)
# Outline: (§4)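 Calf-brain tubulin equilibrated in PEDTA (10 mM NaPi, 1 mM EDTA, pH 7.0), with 10% molar excess ligand or DMSO, then supplemented with 3.4 M glycerol, 1 mM EGTA, MgCl2 to 6 mM, and no nucleotide or 1 mM GTP. Assembled 30 min at 37 °C, spun 20 min at 37 °C, pellets washed in warm GAB without GTP. Tubulin measured, nucleotides extracted and quantified by HPLC.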
# Homo sapiens [4] = species on record: Homo sapiens; assay: as §3, with “of GTP” for “of GDP”, “to tubulin” for “to microtubule”; outline: as §4
# Bos taurus [5] = species on record: Bos taurus; assay: Induction of oligomerization of compound-ligated activated form of calf brain tubulin assessed as formation of tetramers by measuring sedimentation coefficient at 55 uM incubated for 30 mins in presence of GDP and 3.31 mM Mg2+ by analytical ultracentrifugation
# Outline: (§5)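 Calf-brain tubulin 50 μM in PEDTA with 55 μM zampanolide or DMSO, 1 mM GDP, 7 mM total (3.31 mM free) Mg2+, plus DTT; incubated 25 °C, 30 min, sedimentation velocity at 40 000 rpm; c(S) by least-squares boundary modelling corrected to water/20 °C; assembled polymer checked by uranyl acetate negative-stain EM.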
# Bos taurus [6] = species on record: Bos taurus; assay: Induction of oligomerization of compound-ligated activated form of calf brain tubulin assessed as formation of microtubule by measuring sedimentation coefficient at 55 uM incubated for 30 mins in presence of GDP and 3.31 mM Mg2+ by electron micrography analysis; outline: as §5
# Bos taurus [7] = species on record: Bos taurus; assay: Induction of oligomerization of compound-ligated activated form of calf brain tubulin assessed as formation of double rings by measuring sedimentation coefficient at 55 uM incubated for 30 mins in presence of GDP and 3.31 mM Mg2+ by analytical ultracentrifugation; outline: as §5
# Bos taurus [8] = species on record: Bos taurus; assay: Induction of oligomerization of compound-ligated activated form of calf brain tubulin at 55 uM incubated for 30 mins in presence of 0.1 mM GTP and 0.028 mM Mg2+ by analytical ultracentrifugation
# Outline: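 Sedimentation velocity of 50 μM tubulin with 55 μM zampanolide or DMSO in PEDTA, 0.1 mM GTP, 1 mM total Mg2+ (0.028 mM free); 25 °C for 30 min, 40 000 rpm; c(S) fitted, corrected to water/20 °C.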
# Bos taurus [9] = species on record: Bos taurus; assay: Induction of oligomerization of compound-ligated activated form of calf brain tubulin assessed as oligomer formation by measuring sedimentation coefficient at 55 uM incubated for 30 mins in presence of GTP/GDP and 0.14 mM Mg2+ by analytical ultracentrifugation
# Bos taurus [10] = species on record: Bos taurus; assay: Induction of oligomerization of compound-ligated activated form of calf brain tubulin at 55 uM incubated for 30 mins in presence of 0.1 mM GDP and 0.039 mM Mg2+ by analytical ultracentrifugation
# Outline: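 Sedimentation velocity of 50 μM tubulin with 55 μM zampanolide or DMSO in PEDTA, 0.1 mM GDP, 1 mM total Mg2+ (0.039 mM free); 25 °C for 30 min, 40 000 rpm; c(S) fitted, corrected to water/20 °C.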
# Bos taurus [11] = species on record: Bos taurus; assay: Induction of oligomerization of compound-ligated activated form of calf brain tubulin assessed as formation of dimers by measuring sedimentation coefficient at 55 uM incubated for 30 mins in presence of GDP and 3.31 mM Mg2+ by […]; outline: as §5
# Bos taurus [12] = species on record: Bos taurus; assay: Induction of oligomerization of compound-ligated activated form of calf brain tubulin assessed as tubulin-tubulin interaction causing aggregation formation at 55 uM incubated for 30 mins in presence of GTP and 1.5 mM Mg2+ by analytical ultracentrifugation
# Outline: (§6)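 Tubulin 50 μM in PEDTA with 55 μM zampanolide or DMSO and 0.1 mM GTP; Mg2+ 1.5 mM total (0.14 mM free) or 3 mM total (0.77 mM free), free Mg2+ corrected for phosphate, nucleotide, EDTA binding; 25 °C, 30 min, then 40 000 rpm ultracentrifugation; c(S) distributions; negative-stain EM of samples.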
# Bos taurus [13] = species on record: Bos taurus; assay: Induction of oligomerization of compound-ligated activated form of calf brain tubulin assessed as formation of microtubule at 55 uM incubated for 30 mins in presence of GTP and 3 mM Mg2+ by electron micrography analysis; outline: as §6
# Homo sapiens [14] = species on record: Homo sapiens; assay: Induction of oligomerization of compound modified microtubule (unknown origin) assessed as peloruside binding constant at 25 degreeC incubated for 30 mins followed by GTP addition and measured after 30 mins by HPLC analysis; conditions: time 1.0 hrs
# Outline: (§7)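 Stabilized cross-linked microtubules (0.6 μM) preincubated 30 min, 25 °C with 10% excess zampanolide or DMSO in GAB (3.4 M glycerol, 10 mM NaPi, 1 mM EDTA, 6 mM MgCl2, 0.1 mM GTP, pH 6.7); peloruside 0.1–10 μM added, further 30 min at 25 °C; spun 20 min at 50 000 rpm; supernatant/pellet ligand by reverse-phase HPLC at 205/230 nm; Kb fitted, three independent measurements.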
# Homo sapiens [15] = species on record: Homo sapiens; assay: Binding affinity to stabilized microtubule (unknown origin) at 25 degreeC incubated for 30 mins followed by GTP addition and measured after 30 mins by HPLC analysis; conditions: time 1.0 hrs; outline: as §7
# Bos taurus [16] = species on record: Bos taurus; assay: Binding affinity to zampanolide-modified calf brain tubulin
# Bos taurus [17] = species on record: Bos taurus; assay: Binding affinity to calf brain tubulin assessed as compound-protein complex stoichiometry ratio of 1:1 in absence of Mg2+ by spectrofluorometry analysis
# Bos taurus [18] = species on record: Bos taurus; assay: Binding affinity to zampanolide-modified calf brain tubulin assessed as compound-protein complex stoichiometry ratio of 1:1 in absence of Mg2+ by spectrofluorometry assay
# Bos taurus [19] = species on record: Bos taurus; assay: Induction of oligomerization calf brain tubulin assessed as formation of microtubule at 100 uM incubated for 30 mins in presence of GTP and 3 mM Mg2+ by electron micrography analysis
smiles,measurement,setting,value
CC1=C[C@H]2[C@@H](O)[C@H](C)[C@@H](O)[C@@H]2[C@H]2[C@@H]3C4=C5O[C@@](C)(CC[C@H](OC4=O)[C@@H]5C)[C@@H]3C[C@@H]12,Ratio,Bos taurus [1],0.02
same,Ratio,Bos taurus [2],1.83
same,Ratio,Homo sapiens [3],0.97
same,Ratio,Homo sapiens [4],1.03
C=C1C[C@@H]2C/C=C/C(=O)C/C(C)=C\C=C\C(=O)O[C@H]([C@H](O)NC(=O)/C=C\C=C\C)C/C(C)=C/[C@H](C1)O2,"S20,w",Bos taurus [5],8 Svedberg
same,"S20,w",Bos taurus [6],> 50 Svedberg
same,"S20,w",Bos taurus [7],36 Svedberg
same,Activity,Bos taurus [8],inactive
same,"S20,w",Bos taurus [9],9 Svedberg
same,Ratio,Bos taurus [1],0.04
same,Ratio,Bos taurus [2],0.91
same,Activity,Bos taurus [10],inactive
same,Ratio,Homo sapiens [3],0.84
same,"S20,w",Bos taurus [11],6 Svedberg
same,Activity,Bos taurus [12],inactive
same,Ratio,Homo sapiens [4],0.92
same,"S20,w",Bos taurus [13],> 50 Svedberg
same,Kb,Homo sapiens [14],3.1 10^6/M
CC[C@H](/C=C(/C)[C@@H]1C[C@@H](OC)C[C@H](O)C(C)(C)[C@@]2(O)O[C@@H](C[C@@H](OC)[C@H](O)C(=O)O1)C[C@@H](OC)[C@H]2O)CO,Kb,Homo sapiens [15],4 10^6/M
COc1ccc(-c2ccc(OC)c(=O)cc2)c(OC)c1OC,Kb,Bos taurus [16],4.5 10^6/M
same,Activity,Bos taurus [17],Active
same,Activity,Bos taurus [18],Active
C=C1C[C@H]2C/C=C/C(=O)C/C(C)=C\C=C\C(=O)O[C@@H](C=O)C/C(C)=C/[C@@H](C1)O2,Ratio,Bos taurus [1],0.03
same,Ratio,Bos taurus [2],1.33
same,Ratio,Homo sapiens [3],0.84
same,Ratio,Homo sapiens [4],0.95
CC(=O)O[C@@]12CO[C@@H]1C[C@H](O)[C@@]1(C)C(=O)[C@H](O)C3=C(C)[C@@H](OC(=O)[C@H](O)[C@@H](NC(=O)OC(C)(C)C)c4ccccc4)C[C@@](O)([C@@H](OC(=O)c4ccccc4)[C@H]21)C3(C)C,Ratio,Homo sapiens [3],1.03
same,Ratio,Homo sapiens [4],1.02
C/C(=C\c1csc(C)n1)[C@@H]1C[C@@H]2O[C@]2(C)CCC[C@H](C)[C@H](O)[C@@H](C)C(=O)C(C)(C)[C@@H](O)CC(=O)O1,Activity,Bos taurus [19],Active
